From ChEMBL document CHEMBL1142242, “Indanylacetic acid derivatives carrying 4-thiazolyl-phenoxy tail groups, a new class of potent PPAR alpha/gamma/delta pan agonists: synthesis, structure-activity relationship, and in vivo efficacy” (J Med Chem, 2007)
One block for each molecule: values may come before it. Activity calls are given as the source filed them. The rule behind the calls is not given here.

How the values were obtained:
[1] = system: Mus musculus; assay: Reduction of blood glucose level in orally dosed db/db mouse at 1 mg/kg after 8 days; type: functional, organism-based; design: dose 1 mg/kg
Outline: (§1)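 Female db/db mice, on chow 3-4 weeks to confirm hyperglycemia, grouped by equal baseline blood glucose; oral dosing once daily in 0.5% methylcellulose in water; blood glucose by analyzer ~24 h after last dose; percent change vs vehicle = ((Tf/Ti)/(Vf/Vi) − 1) × 100.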

[2] = system: Mus musculus; assay: Reduction of blood glucose level in orally dosed db/db mouse at 10 mg/kg after 8 days; type: functional, organism-based; design: dose 10 mg/kg; outline: as §1
[3] = system: Rattus norvegicus; assay: Reduction of FFA level in ZDF rat at 10 mg/kg, po after 21 days; type: functional, organism-based; design: dose 10 mg/kg
Outline: (§2)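 Male ZDF rats, on chow 4-8 weeks to confirm hyperglycemia, grouped by equal baseline blood glucose; oral dosing once daily for 21 days in 0.5% methylcellulose in water; bled ~24 h after last dose; plasma FFA measured.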

[4] = system: Mus musculus; assay: Reduction of blood glucose level in orally dosed db/db mouse at 3 mg/kg after 8 days; type: functional, organism-based; design: dose 3 mg/kg; outline: as §1
[5] = biological target: Cytochrome P450 2D6 (Homo sapiens, UniProt P10635); assay: Inhibition of CYP2D6; type: ADME
Sequence of Cytochrome P450 2D6 (P10635 whole entry, canonical isoform): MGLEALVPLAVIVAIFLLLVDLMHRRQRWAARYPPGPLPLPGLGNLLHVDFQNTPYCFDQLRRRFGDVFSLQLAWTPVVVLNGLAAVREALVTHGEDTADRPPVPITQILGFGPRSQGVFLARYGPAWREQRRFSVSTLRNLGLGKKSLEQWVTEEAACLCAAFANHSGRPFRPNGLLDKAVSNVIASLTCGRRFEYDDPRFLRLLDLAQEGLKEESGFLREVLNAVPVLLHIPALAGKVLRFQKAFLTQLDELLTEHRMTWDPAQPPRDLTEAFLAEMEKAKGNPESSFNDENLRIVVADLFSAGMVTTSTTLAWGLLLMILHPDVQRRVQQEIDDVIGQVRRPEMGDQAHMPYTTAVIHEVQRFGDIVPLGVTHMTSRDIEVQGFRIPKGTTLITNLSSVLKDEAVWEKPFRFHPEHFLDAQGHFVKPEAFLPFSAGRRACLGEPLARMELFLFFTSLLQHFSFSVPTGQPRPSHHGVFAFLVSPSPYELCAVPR
Outline: (§3)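 Enzyme assays per CYP isoform (1A2, 2C8, 2D6, 3A4), with turnover of an appropriate fluorescent substrate as read-out; IC₅₀ reported.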

[6] = biological target: Peroxisome proliferator-activated receptor delta (Mus musculus, UniProt P35396); assay: Agonist activity at mouse PPAR delta
Sequence of Peroxisome proliferator-activated receptor delta (Mus musculus, UniProt P35396) (P35396 whole entry): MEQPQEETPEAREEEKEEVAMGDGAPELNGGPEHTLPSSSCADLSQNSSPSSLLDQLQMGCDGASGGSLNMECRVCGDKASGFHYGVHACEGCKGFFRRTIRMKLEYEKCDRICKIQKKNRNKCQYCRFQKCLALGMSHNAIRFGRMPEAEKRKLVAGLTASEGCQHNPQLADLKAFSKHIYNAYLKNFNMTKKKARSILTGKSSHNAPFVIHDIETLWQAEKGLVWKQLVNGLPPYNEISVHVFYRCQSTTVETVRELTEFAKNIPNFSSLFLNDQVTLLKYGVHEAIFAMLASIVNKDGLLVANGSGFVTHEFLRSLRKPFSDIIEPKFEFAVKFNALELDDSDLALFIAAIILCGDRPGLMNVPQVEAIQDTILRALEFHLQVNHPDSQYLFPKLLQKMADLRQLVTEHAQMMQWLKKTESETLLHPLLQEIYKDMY

[7] = biological target: Cytochrome P450 3A4 (Homo sapiens, UniProt P08684); assay: Inhibition of CYP3A4; type: ADME; outline: as §3
Sequence of Cytochrome P450 3A4 (P08684 whole entry): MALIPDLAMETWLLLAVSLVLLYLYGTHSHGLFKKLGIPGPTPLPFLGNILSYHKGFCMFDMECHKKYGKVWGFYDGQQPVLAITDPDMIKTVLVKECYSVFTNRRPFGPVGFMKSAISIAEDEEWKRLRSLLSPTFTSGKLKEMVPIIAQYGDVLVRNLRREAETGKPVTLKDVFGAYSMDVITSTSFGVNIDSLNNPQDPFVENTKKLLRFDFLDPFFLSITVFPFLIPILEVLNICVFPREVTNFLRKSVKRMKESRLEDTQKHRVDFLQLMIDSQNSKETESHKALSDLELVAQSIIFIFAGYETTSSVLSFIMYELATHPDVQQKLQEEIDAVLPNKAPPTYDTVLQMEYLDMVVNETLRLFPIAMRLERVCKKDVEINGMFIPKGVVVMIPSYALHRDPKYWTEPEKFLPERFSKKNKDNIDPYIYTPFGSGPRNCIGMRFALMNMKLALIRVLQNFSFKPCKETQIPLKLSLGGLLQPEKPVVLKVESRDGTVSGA

[8] = biological target: T1, Peroxisome proliferator-activated receptor gamma (Mus musculus, UniProt P37238); assay: Agonist activity at PPAR gamma in mouse 3T3L1 cells assessed as increase in insulin receptor by IRBA; type: functional, cell-based, 3T3-L1
T1 sequence (P37238 whole entry): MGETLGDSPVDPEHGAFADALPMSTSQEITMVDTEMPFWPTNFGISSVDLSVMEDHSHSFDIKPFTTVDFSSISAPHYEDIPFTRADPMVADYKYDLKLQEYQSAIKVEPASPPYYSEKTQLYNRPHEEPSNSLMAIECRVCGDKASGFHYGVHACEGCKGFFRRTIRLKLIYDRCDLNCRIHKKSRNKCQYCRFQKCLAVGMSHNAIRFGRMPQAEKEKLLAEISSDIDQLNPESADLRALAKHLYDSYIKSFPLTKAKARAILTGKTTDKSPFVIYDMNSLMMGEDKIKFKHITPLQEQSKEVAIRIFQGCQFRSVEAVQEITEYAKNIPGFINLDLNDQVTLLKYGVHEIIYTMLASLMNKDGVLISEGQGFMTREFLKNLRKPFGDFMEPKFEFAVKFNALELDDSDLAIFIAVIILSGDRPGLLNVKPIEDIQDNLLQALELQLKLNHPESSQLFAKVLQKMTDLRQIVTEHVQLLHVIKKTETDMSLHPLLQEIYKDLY

[9] = biological target: Androgen receptor (Homo sapiens, UniProt P10275); assay: Displacement of [3H]dihydrotestosterone from human recombinant androgen receptor expressed in SF9 baculovirus cells
[10] = biological target: T2, Peroxisome proliferator-activated receptor delta (Homo sapiens, UniProt Q03181); assay: Agonist activity at human PPAR delta by FRET assay; type: functional
T2 sequence (Q03181 whole entry): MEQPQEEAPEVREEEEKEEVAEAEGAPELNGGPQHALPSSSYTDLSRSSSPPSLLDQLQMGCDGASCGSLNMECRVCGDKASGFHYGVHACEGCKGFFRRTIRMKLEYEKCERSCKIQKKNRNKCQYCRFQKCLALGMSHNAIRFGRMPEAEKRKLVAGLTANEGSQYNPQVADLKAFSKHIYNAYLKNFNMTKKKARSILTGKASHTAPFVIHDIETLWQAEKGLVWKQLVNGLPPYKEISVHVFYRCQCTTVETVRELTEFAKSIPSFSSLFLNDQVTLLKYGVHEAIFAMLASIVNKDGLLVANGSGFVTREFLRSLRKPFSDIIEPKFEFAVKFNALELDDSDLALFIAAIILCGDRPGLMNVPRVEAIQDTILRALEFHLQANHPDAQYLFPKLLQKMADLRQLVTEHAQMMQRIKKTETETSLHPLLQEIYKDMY

[11] = biological target: Peroxisome proliferator-activated receptor alpha (Mus musculus, UniProt P23204); assay: (§4) Agonist activity at mouse PPAR alpha; type: functional
[12] = biological target: T3, Peroxisome proliferator-activated receptor alpha (Mus musculus) (UniProt P23204); assay: as §4; type: functional
T3 sequence (whole entry): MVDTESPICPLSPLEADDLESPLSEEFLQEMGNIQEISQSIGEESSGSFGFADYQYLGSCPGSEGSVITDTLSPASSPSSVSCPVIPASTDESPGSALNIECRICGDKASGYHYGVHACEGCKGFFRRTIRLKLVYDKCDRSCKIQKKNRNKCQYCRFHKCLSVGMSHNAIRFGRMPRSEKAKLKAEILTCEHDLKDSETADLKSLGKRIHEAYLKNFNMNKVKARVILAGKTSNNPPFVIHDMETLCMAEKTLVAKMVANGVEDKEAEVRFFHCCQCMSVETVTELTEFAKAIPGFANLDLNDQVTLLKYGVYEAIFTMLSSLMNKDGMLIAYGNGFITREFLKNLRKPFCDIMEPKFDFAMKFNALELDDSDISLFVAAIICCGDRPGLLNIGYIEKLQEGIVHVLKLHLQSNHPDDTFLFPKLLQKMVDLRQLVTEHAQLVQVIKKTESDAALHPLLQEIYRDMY

[13] = Aqueous solubility at pH 6.8; type: physicochemical
[14] = biological target: PPAR gamma (Homo sapiens); assay: Agonist activity at human PPAR gamma expressed in human preadipocytes assessed as increase in insulin receptor by IRBA
[15] = biological target: Cytochrome P450 2C9 (Homo sapiens, UniProt P11712); assay: Inhibition of CYP2C9; type: ADME
Sequence of Cytochrome P450 2C9 (P11712 whole entry): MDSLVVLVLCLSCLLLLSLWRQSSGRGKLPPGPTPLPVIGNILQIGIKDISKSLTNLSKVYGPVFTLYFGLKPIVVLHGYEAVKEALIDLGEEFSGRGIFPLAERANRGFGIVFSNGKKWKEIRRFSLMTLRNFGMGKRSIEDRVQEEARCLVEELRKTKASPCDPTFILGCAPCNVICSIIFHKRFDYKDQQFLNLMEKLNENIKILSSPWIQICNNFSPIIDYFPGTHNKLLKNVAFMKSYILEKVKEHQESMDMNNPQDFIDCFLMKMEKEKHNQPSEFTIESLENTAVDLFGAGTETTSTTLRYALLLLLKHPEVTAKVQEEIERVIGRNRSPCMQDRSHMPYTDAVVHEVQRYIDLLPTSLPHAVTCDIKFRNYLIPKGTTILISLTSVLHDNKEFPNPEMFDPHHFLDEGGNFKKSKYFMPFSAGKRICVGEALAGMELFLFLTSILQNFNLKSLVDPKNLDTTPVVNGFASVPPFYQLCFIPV

[16] = biological target: T4, Peroxisome proliferator-activated receptor alpha (Homo sapiens, UniProt Q07869); assay: Agonist activity at human PPAR alpha by FRET assay; type: functional
T4 sequence (Q07869 whole entry): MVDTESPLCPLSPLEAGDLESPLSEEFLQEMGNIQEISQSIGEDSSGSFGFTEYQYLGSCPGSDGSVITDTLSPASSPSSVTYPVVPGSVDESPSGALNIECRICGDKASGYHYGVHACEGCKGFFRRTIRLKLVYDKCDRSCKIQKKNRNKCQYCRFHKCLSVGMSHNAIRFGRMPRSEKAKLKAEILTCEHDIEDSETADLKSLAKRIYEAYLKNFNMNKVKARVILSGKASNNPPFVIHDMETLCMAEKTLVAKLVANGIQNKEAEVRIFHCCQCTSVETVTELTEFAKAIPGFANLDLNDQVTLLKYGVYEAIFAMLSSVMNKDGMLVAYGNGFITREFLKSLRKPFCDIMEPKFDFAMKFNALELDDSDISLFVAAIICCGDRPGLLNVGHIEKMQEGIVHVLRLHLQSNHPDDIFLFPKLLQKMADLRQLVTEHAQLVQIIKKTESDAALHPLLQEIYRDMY
Outline: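 Human PPARα ligand binding domain (GST-tagged) association with biotin-labeled co-activator CBP; Eu-labeled anti-GST antibody and streptavidin-APC; incubated 2 h at rt in buffer with or without compound; fluorescence read at 615 or 655 nm emission, 340 nm excitation.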

[17] = biological target: Estrogen receptor (Mus musculus, UniProt O08537+P19785); assay: Displacement of [3H]O-estradiol from ER in Swiss mouse uteri; type: protein assay
[18] = biological target: Glucocorticoid receptor (Homo sapiens, UniProt P04150); assay: Displacement of [H]dexamethaxone from glucocorticoid receptor in HUH cells; type: cell-based
Sequence of Glucocorticoid receptor (P04150 whole entry): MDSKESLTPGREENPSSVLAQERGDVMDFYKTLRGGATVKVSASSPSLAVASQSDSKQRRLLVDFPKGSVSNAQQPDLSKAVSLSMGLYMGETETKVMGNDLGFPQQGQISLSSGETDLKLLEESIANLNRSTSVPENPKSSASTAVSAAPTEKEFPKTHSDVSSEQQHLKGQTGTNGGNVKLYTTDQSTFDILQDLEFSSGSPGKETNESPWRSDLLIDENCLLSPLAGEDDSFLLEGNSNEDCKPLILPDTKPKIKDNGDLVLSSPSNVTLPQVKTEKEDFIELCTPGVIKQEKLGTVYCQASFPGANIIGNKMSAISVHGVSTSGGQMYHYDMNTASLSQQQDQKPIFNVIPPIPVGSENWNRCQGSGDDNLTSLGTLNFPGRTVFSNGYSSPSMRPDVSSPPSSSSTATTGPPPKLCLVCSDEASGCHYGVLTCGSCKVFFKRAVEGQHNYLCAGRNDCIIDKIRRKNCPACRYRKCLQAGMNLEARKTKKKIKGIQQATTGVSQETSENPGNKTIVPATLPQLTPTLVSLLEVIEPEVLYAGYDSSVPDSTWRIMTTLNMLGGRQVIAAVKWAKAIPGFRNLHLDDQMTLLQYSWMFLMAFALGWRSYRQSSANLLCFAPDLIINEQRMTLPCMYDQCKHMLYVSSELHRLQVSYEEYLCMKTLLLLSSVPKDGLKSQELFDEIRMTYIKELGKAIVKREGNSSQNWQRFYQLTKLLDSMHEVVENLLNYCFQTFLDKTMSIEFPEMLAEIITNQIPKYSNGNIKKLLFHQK

[19] = biological target: Cytochrome P450 2C8 (Homo sapiens, UniProt P10632); assay: Inhibition of CYP2C8; type: ADME; outline: as §3
Sequence of Cytochrome P450 2C8 (P10632 whole entry): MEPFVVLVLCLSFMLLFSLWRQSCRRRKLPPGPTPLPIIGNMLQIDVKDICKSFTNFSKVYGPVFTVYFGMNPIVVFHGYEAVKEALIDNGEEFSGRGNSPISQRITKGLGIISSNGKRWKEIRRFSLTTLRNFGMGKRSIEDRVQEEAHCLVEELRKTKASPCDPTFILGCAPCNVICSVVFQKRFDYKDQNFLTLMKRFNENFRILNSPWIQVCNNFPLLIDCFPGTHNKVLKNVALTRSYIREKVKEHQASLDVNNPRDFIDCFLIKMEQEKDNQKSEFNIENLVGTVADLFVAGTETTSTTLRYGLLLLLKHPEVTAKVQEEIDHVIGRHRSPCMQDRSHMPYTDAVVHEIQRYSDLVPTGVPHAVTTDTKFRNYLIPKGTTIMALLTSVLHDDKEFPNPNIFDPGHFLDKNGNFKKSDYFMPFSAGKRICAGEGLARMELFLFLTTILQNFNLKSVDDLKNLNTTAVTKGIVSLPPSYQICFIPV

[20] = biological target: Cytochrome P450 1A2 (Homo sapiens, UniProt P05177); assay: Inhibition of CYP1A2; type: ADME; outline: as §3
Sequence of Cytochrome P450 1A2 (P05177 whole entry, the tested form may be a part): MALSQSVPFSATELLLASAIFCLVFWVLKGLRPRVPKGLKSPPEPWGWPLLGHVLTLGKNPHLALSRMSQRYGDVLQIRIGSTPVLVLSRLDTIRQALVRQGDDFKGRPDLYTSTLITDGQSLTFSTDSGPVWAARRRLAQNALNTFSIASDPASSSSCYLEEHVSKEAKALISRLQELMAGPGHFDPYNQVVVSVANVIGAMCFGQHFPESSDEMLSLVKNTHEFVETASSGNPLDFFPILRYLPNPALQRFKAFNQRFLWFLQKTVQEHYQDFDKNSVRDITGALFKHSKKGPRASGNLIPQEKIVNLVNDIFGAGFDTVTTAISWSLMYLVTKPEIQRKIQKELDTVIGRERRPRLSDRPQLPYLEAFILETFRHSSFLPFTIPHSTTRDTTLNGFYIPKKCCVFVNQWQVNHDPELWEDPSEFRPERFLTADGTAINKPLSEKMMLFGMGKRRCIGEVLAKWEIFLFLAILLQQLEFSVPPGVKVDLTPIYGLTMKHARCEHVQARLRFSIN

[21] = biological target: T5, Peroxisome proliferator-activated receptor alpha (Homo sapiens) (UniProt Q07869); assay: (§5) Agonist activity at human PPAR alpha expressed in CV1 cells by GAL4 transactivation assay; type: functional, cell-based; conditions: CV-1
T5 sequence (whole entry): T4 sequence (Q07869 whole entry)
Outline: (§6)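 CV-1 cells plated, grown overnight at 37 °C in 5% CO₂, then transfected with GAL4-fused human PPARα ligand binding domain, pFR-LUC and pRL-SV40 reporter DNAs by lipofection. After a further overnight incubation, cells were exposed to compound or vehicle overnight. Activity was read as dual-luciferase reporter signal.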

[22] = biological target: T4, Peroxisome proliferator-activated receptor alpha; assay: as §5; type: functional, cell-based, CV-1; outline: as §6
[23] = biological target: Progesterone receptor (Homo sapiens, UniProt P06401); assay: Displacement of [3H]progesterone from progesterone receptor in T47D cells; type: cell-based
Sequence of Progesterone receptor (P06401 whole entry): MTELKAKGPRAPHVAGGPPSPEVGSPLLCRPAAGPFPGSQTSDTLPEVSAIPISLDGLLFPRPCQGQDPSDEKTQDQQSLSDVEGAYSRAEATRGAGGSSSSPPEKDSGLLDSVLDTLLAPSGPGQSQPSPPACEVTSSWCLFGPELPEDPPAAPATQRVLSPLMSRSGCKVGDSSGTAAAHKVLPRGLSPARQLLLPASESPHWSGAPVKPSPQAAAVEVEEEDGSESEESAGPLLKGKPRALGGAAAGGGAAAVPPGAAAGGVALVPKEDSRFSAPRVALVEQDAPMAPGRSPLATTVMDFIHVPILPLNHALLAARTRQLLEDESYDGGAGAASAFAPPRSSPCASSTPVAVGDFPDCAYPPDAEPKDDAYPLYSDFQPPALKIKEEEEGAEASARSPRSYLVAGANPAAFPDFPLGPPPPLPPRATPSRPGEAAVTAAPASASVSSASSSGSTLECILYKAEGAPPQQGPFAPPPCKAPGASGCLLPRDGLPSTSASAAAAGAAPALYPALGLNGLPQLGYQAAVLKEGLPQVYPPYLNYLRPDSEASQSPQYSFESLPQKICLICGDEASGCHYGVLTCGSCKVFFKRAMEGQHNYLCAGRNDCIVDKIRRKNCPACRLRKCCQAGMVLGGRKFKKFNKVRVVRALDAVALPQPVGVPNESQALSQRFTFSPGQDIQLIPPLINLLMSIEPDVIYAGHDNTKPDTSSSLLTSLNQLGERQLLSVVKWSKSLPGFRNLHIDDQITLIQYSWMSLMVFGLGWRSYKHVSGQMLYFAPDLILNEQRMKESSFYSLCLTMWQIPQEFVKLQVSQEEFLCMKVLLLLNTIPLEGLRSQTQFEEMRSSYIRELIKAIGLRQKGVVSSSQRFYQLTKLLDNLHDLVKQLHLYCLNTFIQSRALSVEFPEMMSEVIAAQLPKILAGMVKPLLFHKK
Outline: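 Cytosol from T47D cells incubated overnight at 4 °C with ³H-progesterone at 10 nM final, with or without compound. DMSO defined total binding and 1 µM unlabelled progesterone defined nonspecific binding. Bound and free ligand were separated on a spin plate, and the flow-through was counted by scintillation.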

[24] = Cmax in mouse at 10 mg/kg, po; type: ADME, organism-based; design: dose 10 mg/kg, route oral; conditions: in vivo
Outline: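 Mice dosed orally in 0.5% methylcellulose vehicle; plasma Cmax reported.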

[25] = biological target: T2, Peroxisome proliferator-activated receptor delta; assay: Agonist activity at human PPAR delta expressed in CV1 cells by GAL4 transactivation assay
[26] = system: Rattus norvegicus; assay: Reduction of FFA level in ZDF rat at 3 mg/kg, po after 21 days; type: functional, organism-based; design: dose 3 mg/kg; outline: as §2
[27] = system: Syrian golden hamster; assay: Reduction of VLDL level in fat fed hyperlipidemic Golden Syrian hamster at 10 mg/kg, po after 14 days; type: functional, organism-based; design: dose 10 mg/kg; conditions: Mesocricetus auratus
Outline: (§7)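 Male Syrian Golden hamsters (≤7 weeks, 120-150 g) on high fat diet plus 10% fructose drinking water; bled day 10, then dosed orally once daily by weight for 14 days; necropsy day 24; EDTA plasma lipoproteins resolved by FPLC; mean ± SEM, 10 hamsters.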

[28] = system: Mus musculus; assay: Reduction of plasma triglyceride level in male human apoA1 transgenic mouse at 10 mg/kg; type: functional, organism-based; design: dose 10 mg/kg
Outline: (§8)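 hApoA1 transgenic mice, 6 weeks old at purchase, grouped by equal baseline plasma triglyceride; oral dosing once daily for 7 days in 0.5% methylcellulose in water; bled ~24 h after last dose; plasma triglyceride and HDLc by autoanalyzer; mean ± SEM, 6-8 mice.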

[29] = system: Mus musculus; assay: Increase of plasma HDLc level in male human apoA1 transgenic mouse at 10 mg/kg; type: functional, organism-based; design: dose 10 mg/kg; outline: as §8
[30] = system: PPAR alpha (Mesocricetus auratus); assay: Agonist activity at Syrian Golden hamster PPAR alpha
[31] = system: Syrian golden hamster; assay: Reduction of LDL level in fat fed hyperlipidemic Golden Syrian hamster at 10 mg/kg, po after 14 days; type: functional, organism-based; design: dose 10 mg/kg; conditions: Mesocricetus auratus; outline: as §7
[32] = system: Mus musculus; assay: Increase of plasma HDLc level in female human apoA1 transgenic mouse at 10 mg/kg; type: functional, organism-based; design: dose 10 mg/kg; outline: as §8
[33] = system: Rattus norvegicus; assay: Reduction of FFA level in ZDF rat at 1 mg/kg, po after 21 days; type: functional, organism-based; design: dose 1 mg/kg; outline: as §2
[34] = system: Syrian golden hamster; assay: Increase of HDL/LDL ratio in fat fed hyperlipidemic Golden Syrian hamster at 10 mg/kg, po after 14 days; type: functional, organism-based; design: dose 10 mg/kg; conditions: Mesocricetus auratus; outline: as §7

SMILES: CN(CCOc1ccc(CC2SC(=O)NC2=O)cc1)c1ccccn1 (stereo not given)
- Activity [1]: Dose-dependent effect
- Activity [2]: Dose-dependent effect
- Activity [3]: Active
- Activity [4]: Dose-dependent effect

SMILES: CCCc1cc(-c2nc3c(s2)CCCC3)ccc1OCCCOc1ccc2c(c1)CC[C@H]2CC(=O)O
- IC50 [5]: > 10000 nM
- EC50 [6]: 8.6 nM
- IC50 [7]: > 10000 nM
- EC50 [8]: 12 nM
- EC50 [9]: > 10000 nM
- EC50 [10]: 1.9 nM
- EC50 [11]: 7700 nM
- Activity [12]: 79%
- solubility [13]: < 5 µM
- EC50 [14]: 81 nM
- IC50 [15]: > 10000 nM
- EC50 [16]: 43 nM
- EC50 [17]: > 10000 nM
- EC50 [18]: > 10000 nM
- IC50 [19]: > 10000 nM
- IC50 [20]: > 10000 nM
- Activity [21]: 100%
- EC50 [22]: 5 nM
- EC50 [23]: > 10000 nM
- Cmax [24]: 5.1 µM
- EC50 [25]: 2.6 nM

- Activity [30]: 100%
- Activity [12]: 25%
- EC50 [17]: > 10000 nM
- Activity [21]: 88%
SMILES: CCCc1cc(C2=NC3OCCCC3S2)ccc1OCCCOc1ccc2c(c1)CC[C@H]2CC(=O)O (stereo not given in full)
- Activity [26]: Active
- Activity [27]: Active
- Activity [28]: Dose-dependent effect
- Activity [1]: Dose-dependent effect
- Activity [29]: Dose-dependent effect
- Activity [31]: Active
- Activity [32]: Active
- Activity [2]: Dose-dependent effect
- Activity [33]: Active
- Activity [34]: Active
- Activity [4]: Dose-dependent effect
